Only some compounds are listed: those with a hit (about 9.6% of all), similar ones and a draw of the others.
HCT116 bCat-KO = beta-catenin-lacking colon tumor cell growth suppression | actives 1.5% (n = 140,000) | AID 818 | HCT116 beta-catenin knockout viability, CellTiter-Glo, 60 h; active compounds read low | viability, % at 10 µM;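 active = viability at or under a set limit, the compound median less 4 SD, cut at about 6% in these data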;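 note: 0% = Hyamine 1622 control at 20 µM and 100% = untreated cell control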
HCT116 PTEN-null = growth suppressors of cells with PTEN tumor suppressor deletion; HCT116 PTEN-null viability, CellTiter-Glo, 60 h; active compounds read low; viability, % at 10 µM; actives 1.2% (n = 140,000); AID 827;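 active = viability at or below a set limit, 4 SD under the median of all tested compounds, cut at about 3.7% in these data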;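 note: PTEN knockout HCT116 line with beta catenin targeted HCT116 as companion control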
PMI act satM6P = activators of human phosphomannose isomerase at near-saturating mannose 6-phosphate. actives 0.34% (n = 190,000). P34949. coupled PMI enzyme assay, resazurin fluorescence, 20 min; active compounds read high; 1 = untreated enzyme, 0 = substrate-free blank. activation factor at 20 µM. AID 1216;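 active = activation factor of 2 or more at 20 µM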
Target sequence (P34949 whole entry, looked up): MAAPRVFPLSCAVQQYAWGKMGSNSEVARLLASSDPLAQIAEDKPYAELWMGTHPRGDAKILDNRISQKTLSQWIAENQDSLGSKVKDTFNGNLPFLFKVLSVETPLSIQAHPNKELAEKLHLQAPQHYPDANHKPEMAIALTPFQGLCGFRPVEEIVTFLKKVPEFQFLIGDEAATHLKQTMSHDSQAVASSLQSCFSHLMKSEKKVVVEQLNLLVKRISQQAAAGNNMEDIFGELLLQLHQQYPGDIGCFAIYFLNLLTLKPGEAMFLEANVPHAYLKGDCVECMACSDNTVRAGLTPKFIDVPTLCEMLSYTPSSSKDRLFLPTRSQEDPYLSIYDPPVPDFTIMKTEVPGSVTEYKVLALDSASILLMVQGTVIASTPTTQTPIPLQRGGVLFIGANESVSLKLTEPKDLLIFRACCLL
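test system = human PMI in coupled enzyme assay | medium = HEPES-buffered pH 7.4 with magnesium and detergent | also added = 1.0 mM mannose-6-phosphate substrate with 0.22 mM NADP+ | compound = 20 µM single dose | times = 20 min incubation at room temperature | measured by = resorufin fluorescence (Ex 544/Em 590 nm) from resazurin via diaphorase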
PMI activator = phosphomannose isomerase (human) activation; AID 1214; P34949; actives 0.005% (n = 190,000); activation factor at 20 µM; purified human PMI, coupled resazurin fluorescence, 20 min; active compounds read high; 1 = vehicle control, 0 substrate-free wells;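 active = activation factor of 2 or more at 20 µM, relative to plate controls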
Lmaj promast = reduces viability of Leishmania major promastigotes | resazurin fluorescence viability | inhibition, % at 10 µM | actives 9% (n = 200,000) | AID 1063; in the data active = inhibition above about 50%;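 note: promastigotes grown with compound for 44 hours at 28 °C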
Starred values were filed as active, the others as inactive; x = not tested or not shown.

SMILES	HCT116 bCat-KO	HCT116 PTEN-null	PMI act satM6P	PMI activator	Lmaj promast
CCN1CCN(c2cc(C)c3cc(NC(=S)N4CCCC4)ccc3n2)CC1	x	x	0.9	1	5
CCOC(=O)c1sc(NC(=O)c2cccs2)cc1C	63	66	1	1	-4
C=CCNC(=O)C1(c2ccccc2)CC1(Cl)Cl (stereo unspecified)	94	103	1.1	0.9	34
C/C(=N\NC(=O)C1(C)CC1(Br)Br)c1cccc(NC(=O)C(C)(C)C)c1 (stereo unspecified)	90	94	1	0.8	60*
N#C/C(=C/c1ccc2c(c1)OCO2)C(=O)Nc1ccc(O)cc1	x	x	1	1	-1
COc1ccc(-n2nc([N+](=O)[O-])c(=NCCC3=CCCCC3)n2O)cc1	x	x	0.9	0.9	82*
C=C(C)C1CC=C(CN2CC(C)OC(C)C2)CC1 (stereo unspecified)	98	101	1.1	1	88*
CC(C)(C)c1ccc(OCCCNC2CCCC2)cc1	x	x	1.1	1	99*
COc1ccc(NS(=O)(=O)c2cc(NC(=O)C3CCCO3)ccc2N2CCCC2)cc1 (stereo unspecified)	x	x	1.5	1.5	2
CC(Sc1nnc(-c2cccs2)n1-c1ccccc1)C(=O)NCc1ccc2c(c1)OCO2 (stereo unspecified)	95	94	1	1	91*
N#CC1=C(N)NC(SCc2ccc(F)cc2)=C(C#N)C12CCCCC2	19	18	0.9	0.8	99*
O=C(NC1CC1)C1CCN(C2CCN(C(=O)Cc3ccc4c(c3)OCO4)CC2)CC1	x	x	1	1	-2
O=S(=O)(N/N=C/c1cn(Cc2ccccc2)c2ccccc12)c1ccccc1	49	20	0.8	0.8	27
Cc1ccccc1NC(=O)N1C2CCCC1CC(NC(=O)C1CC1)C2 (stereo unspecified)	98	108	0.9	0.9	4
CC(C)(C)Nc1nc(OCC#N)nc(N2CCCCC2)n1	x	x	1.1	1	35
O=C(Nc1cnn(Cc2ccc(F)cc2)c1)c1noc2c1CCCC2	x	x	0.8	1	100*
Nc1c(C(=O)NC2CC2)c2nc3ccccc3nc2n1-c1ccc2c(c1)OCO2	81	72	0.5	0.9	97*
CCc1cccc(CC)c1NC(=S)NCc1ccc2c(c1)OCO2	78	72	1	1	60*
COC(=O)CC1SC(=O)NC1=Nc1ccc(OC)cc1 (stereo unspecified)	100	106	1	1	-3
COc1ccccc1N=C(C)C1=C(O)CC(c2ccccc2)CC1=O (stereo unspecified)	x	x	0.9	0.9	53*
CC1(C)NC(=O)N(CCCCOc2ccc(Cl)cc2C=O)C1=O	x	x	0.9	0.9	57*
Cc1csc(NC(=O)c2cc([N+](=O)[O-])cc([N+](=O)[O-])c2)n1	80	85	0.9	1	94*
c1ccc(-c2nnnc3ccccc23)cc1	60	78	1	1.1	2
O=C(Nc1ccc(S(=O)(=O)N2CCCc3ccccc32)cc1)C1CCCO1 (stereo unspecified)	65	66	0.9	0.9	15
Cc1nn(Cc2ccc(Cl)cc2Cl)c(Cl)c1/C=N/NC(=O)CNc1cccc(C(F)(F)F)c1	1.8*	2.3*	0.9	0.9	5
SMILES	HCT116 bCat-KO	HCT116 PTEN-null	PMI act satM6P	PMI activator	Lmaj promast
FC(F)(F)c1nc2ccccc2n2c(-c3ccc(Cl)cc3Cl)nnc12	89	88	1.1	1.1	8
COc1ccccc1C1(CC(=O)N2CCCCC2)CCOC(C(C)C)C1 (stereo unspecified)	71	76	0.9	1.1	8
COC(=O)c1ccccc1NC(=O)c1ccnn1C	x	x	1	1	3
Cc1ccccc1OCC(O)CN(Cc1ccccc1O)C1CCCCC1 (stereo unspecified)	x	x	1	1	91*
O=C(C(Cl)Cl)N1c2ccccc2OCC1c1ccccc1 (stereo unspecified)	12	15	1	1	11
O=C(Nc1ccccc1)c1ccc2snnc2c1	x	x	0.9	1	77*
COC(C#CCCN(C)C)(c1ccccc1)c1ccccc1	86	92	0.9	1	100*
COC(=O)CNC(c1ccccc1)c1cc(Br)ccc1NC(=O)CNC(=O)OCc1ccccc1 (stereo unspecified)	59	65	0.9	0.8	4
CC1CCCCN1CCCNC(=O)c1cc(Br)c(Br)[nH]1 (stereo unspecified)	x	x	1	1.1	93*
O=C(NC1=NCCCCC1)c1cccc2ccccc12	x	x	1.1	1.1	-5
CCCCn1cnc2c1c(=O)n(CC(=O)c1cc(C)n(C)c1C)c(=O)n2CC(C)C	90	92	1	1	96*
O=C(Cc1cn(Cc2cccc(Cl)c2)c2ccccc12)N1CCCCCC1	81	84	1	0.9	99*
O=C(NN=C(Cc1ccccc1)Cc1ccccc1)c1ccc(F)cc1	65	60	1	1	-6
Cc1ccc(N(C(=O)c2nsc(Cl)c2Cl)C(C(=O)NC2CCCC2)c2ccc(O)cc2)cc1C (stereo unspecified)	74	70	0.9	0.8	76*
CCCCOC(=O)CCn1c(=S)oc2ccccc21	104	92	1	1	-2
O=C(O)Cc1cn(Cc2cccc(Cl)c2)c2ccccc12	x	x	1.1	1.1	-11
CC(=O)Nc1ccc(CN2CCC(CO)(CCOc3ccccc3)CC2)cc1	x	x	1.1	0.9	49
Cc1cc(C)c[n+](-c2[nH]c(=O)sc2/C=N/N=C(\N)[S-])c1	x	x	1.1	1	-11
CCSC(=S)Nc1c(C)n(C)n(-c2ccccc2)c1=O	x	x	1	1.1	10
CCOC(=O)Cn1cc(C#N)c2cccc(CC)c21	x	x	1	0.9	16
O=C(CCN1CCc2ccccc2C1)Nc1ccccc1F	90	101	1	1.1	11
CCOc1ccccc1N1CCN(C2=C(NS(=O)(=O)c3cccs3)C(=O)c3ccccc3C2=O)CC1	63	58	1.5	1.1	99*
Clc1cccc(CN2CCC(Cc3ccccc3)CC2)c1	84	91	1.1	1.1	86*
Cc1cccc(C(=O)NC(=S)NCc2cccnc2)c1	102	96	1	1.1	32
Cc1ccc(CN2C(=O)CCC2C(=O)NC(C)C)cc1 (stereo unspecified)	89	99	1.1	1.2	-3
Cc1cccn2c(CN3CCCC(c4ccccc4)C3)c(C(=O)N3CCOCC3)nc12 (stereo unspecified)	x	x	1	1	7
CN(C1=C(N2CCOCC2)C(=O)c2ccccc2C1=O)c1ccccc1	47	33	0.6	1.1	59*
Cc1ccc(C)c(S(=O)(=O)NCCCN2CCOCC2)c1	x	x	1	1	35

Screening data as filed in PubChem.
